Shown are actives, neighbours in structure and some others; about 2.1% of the full set was active somewhere.
MEX-5 binding: C. elegans MEX-5 TCR-2 RNA binding activity. 0.38% of 300,000 active. Q9XUB2. MEX-5/FITC-TCR2 RNA binding, fluorescence polarization; stronger effect = lower value. activity score (negative = inhibition of binding), % at 10 µM;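 active means inhibition past about -25% in most replicates, and total fluorescence under double the plate's negative control median, limit read from the data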;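 further: 0% = DMSO and -100% = 5 µM competing unlabeled TCR2 RNA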
Target sequence (Q9XUB2 whole entry, looked up): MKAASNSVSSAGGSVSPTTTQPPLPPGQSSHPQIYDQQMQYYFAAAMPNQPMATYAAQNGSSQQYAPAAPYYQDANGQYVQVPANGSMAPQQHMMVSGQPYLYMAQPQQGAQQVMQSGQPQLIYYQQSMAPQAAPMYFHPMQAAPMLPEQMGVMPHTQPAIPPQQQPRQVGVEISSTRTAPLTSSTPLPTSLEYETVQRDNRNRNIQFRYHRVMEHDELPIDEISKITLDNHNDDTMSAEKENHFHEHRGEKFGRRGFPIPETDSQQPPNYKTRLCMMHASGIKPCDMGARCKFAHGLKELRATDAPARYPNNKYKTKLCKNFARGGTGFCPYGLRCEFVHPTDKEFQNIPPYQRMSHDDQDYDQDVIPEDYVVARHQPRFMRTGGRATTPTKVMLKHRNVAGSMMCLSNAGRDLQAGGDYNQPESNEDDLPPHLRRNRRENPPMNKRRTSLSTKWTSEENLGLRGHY
KLK7 zymogen act: proKLK7 (human) activation, primary screen. purified proKLK7, EDANS-DABCYL substrate fluorescence; 100% is mature enzyme control, 0% vehicle. activation, % at 7 µM. AID 652039. 0.9% of 370,000 active;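 active means activation above the mean of all tested compounds plus 3 SD, computed per campaign excluding outliers beyond control limits, cut at about 13% in these data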
Target sequence (P49862 whole entry, looked up): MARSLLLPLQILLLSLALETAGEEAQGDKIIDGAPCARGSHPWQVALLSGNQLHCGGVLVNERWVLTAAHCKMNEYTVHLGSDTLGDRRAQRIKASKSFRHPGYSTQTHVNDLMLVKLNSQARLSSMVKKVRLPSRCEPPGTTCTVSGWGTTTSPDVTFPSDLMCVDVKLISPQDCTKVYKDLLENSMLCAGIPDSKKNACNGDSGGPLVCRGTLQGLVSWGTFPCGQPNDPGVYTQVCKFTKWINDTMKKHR
Runt-CBFb FRET: inhibitors of human RUNX1 Runt domain binding to CBFb; Cerulean-Runt/Venus-CBFb FRET ratio 530/480, 1 h; inhibition, % at 20 µM; 0.46% of 220,000 active; AID 1496;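 active means inhibition over about 50% at 20 µM in the single-dose screen, limit read from the data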;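 further: 0% = DMSO wells and 100% = excess unlabeled CBFb competitor control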
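System: Cerulean-labeled Runt domain protein | Quantity: 100 nM of each labeled protein | Schedule: 1 h compound exposure, room temperature | Detection: Fluorescence energy transfer, 422 nm excitation, 530/480 nm emission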
Runt-SMMHC FRET: inhibitors of human RUNX1 Runt domain binding to CBFb-SMMHC; 0.74% of 220,000 active; inhibition, % at 20 µM; Cerulean-Runt/Venus-CBFb-SMMHC FRET ratio 530/480, 1 h; AID 1434;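 active means mean inhibition across duplicate retests at 20 µM reaching about 50%, limit read from the data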;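 further: 0% = DMSO wells and 100% = wells with excess untagged CBFb-SMMHC; inhibitors lower the FRET ratio by blocking Runt binding to CBFb-SMMHC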
RanGTP-Impb inh: disruptors of Ran-importin-beta complex formation – biochemical, FRET, CFP-Ran, YFP-importin-beta, homogeneous, primary screen; cell-free CFP-Ran/YFP-importin-beta FRET ratio; inhibition, % (test concentration not listed); 1.1% of 300,000 active;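 active means more than half of the replicate wells show a fall in the fluorescence ratio signal beyond about 16%, limit read from the data, passing the limit was not always enough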;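 further: 0% = DMSO wells and 100% = Ran loaded with GDP instead of GTP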
proKLK7 act conf: confirmation of human kallikrein-7 zymogen activators | activation, % at 7 µM | shares compounds with KLK7 zymogen act | purified proKLK7, EDANS-DABCYL substrate fluorescence; scaled: vehicle 0, mature enzyme 100 | 68% of 3,200 active;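 active means activation, as change over the incubation, above the mean of all tested compounds plus 3 SD, cut at about 13% in these data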
EDANS-DABCYL int: fluorescence interference counter-screen for KLK7 activators. shares compounds with KLK7 zymogen act. EDANS-DABCYL substrate fluorescence interference, no enzyme, 4 h; solvent 0%, active enzyme control 100%. activation, % at 7 µM. 80% of 3,200 active. AID 686952;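 active means activation above the all-compound mean plus 3 SD, ignoring values outside control-based bounds, cut at about 4.8% in these data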;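 further: value is the 4 h activation minus the activation read at time zero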
EDANS interf: optically interferes with EDANS-DABCYL fluorescence, kallikrein-7 activator counter-screen; shares compounds with KLK7 zymogen act; EDANS-DABCYL peptide fluorescence interference, no enzyme; EC50, µM; 20% of 250 active;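 active means compounds that raise the fluorescence signal in this interference counterscreen, with EC50 at or below 10 µM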;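 further: intact quenched peptide substrate alone read at 355 nm excitation and 520 nm emission; signal is fluorescence gain from T0 to T4 after four hours at room temperature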
* = called active by the depositor; ! = not active in a repeat.

What do the screens show for `COc1ccc(NC(=O)C2Cc3c(-c4cccc(NC(C)=O)c4)ccnc3O2)cc1` (centres undefined)?
KLK7 zymogen act: -0.1

What do the screens show for `Cc1c(Br)c([N+](=O)[O-])nn1CCCC(=O)Nc1sc2c(c1C(N)=O)CCC(C)C2` (centres undefined)?
MEX-5 binding: -1.3; KLK7 zymogen act: -1.5; Runt-CBFb FRET: 5.9; Runt-SMMHC FRET: -2.6; RanGTP-Impb inh: 1.7

Results for C[C@H](CO)N1C[C@H](C)[C@@H](CN(C)C(=O)C2CC2)OCc2cnnn2CCCC1=O ?
KLK7 zymogen act: 0.5

What do the screens show for `CC(=O)Oc1ccc2c(=O)c(N3C(=O)c4ccccc4C3=O)c(C)oc2c1`?
MEX-5 binding: -0.5; KLK7 zymogen act: 150.7*; Runt-CBFb FRET: 0.3; Runt-SMMHC FRET: 10.3; RanGTP-Impb inh: -4.0; proKLK7 act conf: 166.4*; EDANS-DABCYL int: 164.2*

Results for C[C@H]1CN([C@@H](C)CO)C(=O)CCCn2cc(nn2)CO[C@@H]1CN(C)C(=O)c1ccncc1 ?
KLK7 zymogen act: -0.6

What do the screens show for `CN1CC=C2C(C#N)=C(N)C(C#N)(C#N)C(Cc3ccccc3)C2C1` (centres undefined)?
MEX-5 binding: -69.3*; KLK7 zymogen act: 23.8*; Runt-CBFb FRET: 109.8*; Runt-SMMHC FRET: 77.6*; RanGTP-Impb inh: 99.6*; proKLK7 act conf: 12.0; EDANS-DABCYL int: 9.3*

How did Cc1ccc(F)cc1NC(=O)CSCc1nc2sc(C)c(C)c2c(=O)[nH]1 do in these assays?
MEX-5 binding: 8.4; KLK7 zymogen act: -2.6; RanGTP-Impb inh: -6.9

Results for O=C1CCC(C(=O)N(CCO)Cc2ccccc2)CN1CCc1cccc(F)c1 (centres undefined) ?
KLK7 zymogen act: 0.1

What do the screens show for `OC(Cc1cccc(Br)c1)c1ncc(-c2ccccc2C(F)(F)F)[nH]1` (centres undefined)?
KLK7 zymogen act: -0.6

Results for CCOC(=O)Cc1c(C)c2c(O)cc(O)cc2oc1=O ?
MEX-5 binding: 1.2; KLK7 zymogen act: 75.9*; Runt-CBFb FRET: 39.6; Runt-SMMHC FRET: 67.6*; RanGTP-Impb inh: 8.5; proKLK7 act conf: 62.3*; EDANS-DABCYL int: 64.5*

Results for CCN1CCN(C(=O)c2cc(-c3ccc(Cl)s3)nc3ccccc23)CC1 ?
MEX-5 binding: -0.1; KLK7 zymogen act: -30.1; RanGTP-Impb inh: 7.8

Results for Nc1ccccc1-c1nc2ccccc2[nH]1 ?
MEX-5 binding: -1.8; KLK7 zymogen act: 68.9*; Runt-CBFb FRET: -0.8; Runt-SMMHC FRET: 2.7; RanGTP-Impb inh: 4.6; proKLK7 act conf: -2.4; EDANS-DABCYL int: 0.5

Results for CN(C)Cc1c(O)ccc2c(=O)c(-c3ccc(Cl)cc3)coc12 ?
MEX-5 binding: -2.2; KLK7 zymogen act: 33.0*; RanGTP-Impb inh: -1.1; proKLK7 act conf: 39.0*; EDANS-DABCYL int: 37.1*

What do the screens show for `CCCC[C@@H]1CNCCN1CC1(c2ccccc2)CC1`?
MEX-5 binding: -1.7; KLK7 zymogen act: 0.2; RanGTP-Impb inh: 1.8

Results for COCC(=O)N(C)c1nnc(-c2cnc(C)cn2)s1 ?
MEX-5 binding: -0.2; KLK7 zymogen act: 16.6*; Runt-CBFb FRET: -0.2; Runt-SMMHC FRET: -0.5; RanGTP-Impb inh: 4.2; proKLK7 act conf: 69.9*; EDANS-DABCYL int: 81.4*

What do the screens show for `COc1cc2c(cc1OC)-c1cc(Nc3ccccc3)nc(=O)n1CC2`?
MEX-5 binding: 2.1; KLK7 zymogen act: 2.6; Runt-CBFb FRET: 3.4; Runt-SMMHC FRET: 4.2; RanGTP-Impb inh: -1.0

How did CCCCNS(=O)(=O)/C=C/c1cc(C)ccc1CNC(=O)OC(C)(C)C do in these assays?
KLK7 zymogen act: 0.5

What do the screens show for `COc1ccc(-c2csc3ncnc(N4CCN(c5ccccc5)CC4)c23)cc1`?
MEX-5 binding: -0.6; KLK7 zymogen act: 0.7; RanGTP-Impb inh: -1.0

Results for COc1ccc(CN2CCN(C3CCC3)CC2CCO)c(F)c1 (centres undefined) ?
MEX-5 binding: -1.3; KLK7 zymogen act: -0.3; RanGTP-Impb inh: 3.9

What do the screens show for `CCN(CC)CCCNc1cc(C)c(C#N)c2nc3ccccc3n12`?
KLK7 zymogen act: 68.9*; proKLK7 act conf: 38.4*; EDANS-DABCYL int: 40.4*

What do the screens show for `COc1ccc(-c2cc(=O)c3ccc(O)cc3o2)cc1OC`?
KLK7 zymogen act: 120.6*; proKLK7 act conf: 41.7*; EDANS-DABCYL int: 45.9*

Results for COc1ccc2oc(=O)c(-c3nc4ccccc4o3)cc2c1 ?
MEX-5 binding: 1.1; KLK7 zymogen act: -6.5; Runt-CBFb FRET: 31.0; Runt-SMMHC FRET: 77.0; RanGTP-Impb inh: 0.5

What do the screens show for `C=CCn1c2ccccc2c(=O)c2cc(C#CC[C@@H](C)O)ccc21`?
KLK7 zymogen act: 0.5

How did O=c1c2cc(N3CCOCC3)ccc2[nH]c(=S)n1Cc1ccccn1 do in these assays?
MEX-5 binding: -2.2; KLK7 zymogen act: 79.6*; Runt-CBFb FRET: 16.6; Runt-SMMHC FRET: -13.6; RanGTP-Impb inh: 1.8; proKLK7 act conf: 20.6*; EDANS-DABCYL int: 19.7*

Results for Oc1ccc(C=Nc2ccccc2-c2nc3ccccc3[nH]2)cc1 ?
MEX-5 binding: -1.4; KLK7 zymogen act: 80.9*; Runt-CBFb FRET: 1.4; Runt-SMMHC FRET: 8.2; RanGTP-Impb inh: inconclusive; proKLK7 act conf: 29.9*; EDANS-DABCYL int: 29.0*

How did CC(C)NCC(O)c1ccc(O)c(O)c1 (centres undefined) do in these assays?
MEX-5 binding: 0.8; KLK7 zymogen act: 34.7*; RanGTP-Impb inh: 6.4; proKLK7 act conf: 46.2*; EDANS-DABCYL int: 51.0*

How did CN(C(=O)COc1ccc(Cl)cc1)c1nnc(C23CC4CC(CC(C4)C2)C3)s1 do in these assays?
Runt-CBFb FRET: -0.4; Runt-SMMHC FRET: -1.1

Results for COc1cc2c(cc1OC)C(SC)=NC1(CCCC1)C2 ?
MEX-5 binding: -1.3; KLK7 zymogen act: 0.4; Runt-CBFb FRET: 1.4; Runt-SMMHC FRET: -7.1; RanGTP-Impb inh: -1.3

Source: PubChem
